Here are results for five molecules from ChEMBL document CHEMBL1150667, “New cytotoxic constituents from the Formosan soft corals Clavularia viridis and Clavularia violacea” (2002).

Values after ≈ are worked out from the molar mass of the structure shown.

Format in all cases: functional
The subject of one test is A549. Nature of the test: Cytotoxicity against human A549 cells. The settings on record: for EC50: Homo sapiens, A549, read-out: ED50 (the source's name). Summed up: (§1)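 Human lung adenocarcinoma (A549) and colon adenocarcinoma (HT-29) lines obtained from ATCC. Cytotoxicity assayed in cell culture following a previously published standard procedure.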
For a further test, the system named is HT-29. Nature of the test: Cytotoxicity against human HT-29 cells. The settings on record: read-out: ED50 (the source's name). Summed up: as §1
Another test relates to P388. Nature of the test: Cytotoxicity against mouse P388 cells. The settings on record: for EC50: Mus musculus, P388, read-out: ED50 (the source's name). Summed up: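 Mouse lymphocytic leukemia P-388 cells obtained from an academic laboratory (University of Illinois at Chicago). Cytotoxicity assayed in cell culture following a previously published standard procedure.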

Turning to `C=C1C(=O)O[C@H]2/C=C(\C)C[C@H](OC(C)=O)/C=C(\C)C[C@H](OC(C)=O)/C=C(\C)CC[C@H]12` [CLAVIOLIDE], the EC50 is 4.91 µg/mL (≈ 11.8 µM) with A549, 0.84 µg/mL (≈ 2.02 µM) in the test with HT-29 and 0.38 µg/mL (≈ 0.912 µM) in the test with P388.

In the case of `CCCCC/C=C\C[C@]1(OC(C)=O)C=CC(=O)/C1=C/C=C/CCCC(=O)OC` [CLAVIRIDENONE E], the results for the EC50 in the test on A549, with HT-29 and with P388 were 0.41 µg/mL (≈ 1.06 µM), 1.02 µg/mL (≈ 2.63 µM) and 0.11 µg/mL (≈ 0.283 µM), respectively.

Consider `CC(C)[C@@H](C)CC[C@@H](C)[C@H]1CC[C@H]2[C@@H]3C[C@@H](O)C4=CC=CC(=O)[C@]4(C)[C@H]3[C@H](O)C[C@]12C` [STOLONIFERONE E], for which the ED50 in the test with A549 came out at 3.2 ×10⁻⁴ ug/ml; in the test on P388 it was 1.2 ×10⁻⁴ ug/ml. Moreover, in the test with HT-29, the EC50 was found to be 0.0091 µg/mL (≈ 0.0212 µM).

`CC(C)[C@@H](C)CC[C@@H](C)[C@H]1CC[C@H]2[C@@H]3C[C@@H](O)[C@@]4(O)C=C[C@@H](O)C(=O)[C@]4(C)[C@H]3[C@H](O)C[C@]12C` [STOLONIFERONE F]: the EC50 in the test with A549 came out at 3.69 µg/mL (≈ 7.98 µM); with HT-29 it was 6.46 µg/mL (≈ 14 µM); in the test on P388 it was 2.36 µg/mL (≈ 5.1 µM).

Take `C=C(CC[C@@H](C)[C@H]1CC[C@H]2[C@@H]3C[C@@H](O)[C@@]4(O)C=C[C@@H](O)C(=O)[C@]4(C)[C@H]3[C@H](O)C[C@]12C)C(C)C` [STOLONIFERONE G]: the values for the EC50 in the test with A549, in the test with HT-29 and in the test with P388 were 3.58 µg/mL (≈ 7.77 µM), 5.86 µg/mL (≈ 12.7 µM) and 2.12 µg/mL (≈ 4.6 µM), respectively.
